Reference: publication PMC3747510 (Scientific Reports, 2013)

Key:
Assay type in all cases: biochemical
E. coli LeuRS (EcLeuRS) = E. coli LeuRS (EcLeuRS) (Escherichia coli, UniProt P07813); experiment: Aminoacylation inhibition
In short: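 Aminoacylation at 37°C with [3H]leucine, started with 4 mM ATP, in Tris-HCl pH 7.5 buffer. Each LeuRS was used at equal activity, i.e. forming 10 pmol Leu-tRNALeu in 5 min. At least six test-compound concentrations were tested. IC50 was taken from a fitted dose-response curve, as the mean of at least two independent experiments.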

Human cytosolic LeuRS = Human cytosolic LeuRS (Homo sapiens, UniProt Q9P2J5); experiment: Aminoacylation inhibition
In short: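 Human cytosolic or mitochondrial LeuRS, expressed in E. coli. Aminoacylation run at 30°C. At least six test-compound concentrations were tested, with enzyme amount set to form 10 pmol Leu-tRNALeu in 5 min. IC50 was taken from a fitted dose-response curve, as the mean of at least two independent experiments.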

yeast cytosolic LeuRS = target: T1, yeast cytosolic LeuRS (Saccharomyces cerevisiae, UniProt P26637); experiment: Aminoacylation by yeast cytosolic LeuRS; conditions: 100 μM ZCL039
T1 sequence (P26637 1-1090): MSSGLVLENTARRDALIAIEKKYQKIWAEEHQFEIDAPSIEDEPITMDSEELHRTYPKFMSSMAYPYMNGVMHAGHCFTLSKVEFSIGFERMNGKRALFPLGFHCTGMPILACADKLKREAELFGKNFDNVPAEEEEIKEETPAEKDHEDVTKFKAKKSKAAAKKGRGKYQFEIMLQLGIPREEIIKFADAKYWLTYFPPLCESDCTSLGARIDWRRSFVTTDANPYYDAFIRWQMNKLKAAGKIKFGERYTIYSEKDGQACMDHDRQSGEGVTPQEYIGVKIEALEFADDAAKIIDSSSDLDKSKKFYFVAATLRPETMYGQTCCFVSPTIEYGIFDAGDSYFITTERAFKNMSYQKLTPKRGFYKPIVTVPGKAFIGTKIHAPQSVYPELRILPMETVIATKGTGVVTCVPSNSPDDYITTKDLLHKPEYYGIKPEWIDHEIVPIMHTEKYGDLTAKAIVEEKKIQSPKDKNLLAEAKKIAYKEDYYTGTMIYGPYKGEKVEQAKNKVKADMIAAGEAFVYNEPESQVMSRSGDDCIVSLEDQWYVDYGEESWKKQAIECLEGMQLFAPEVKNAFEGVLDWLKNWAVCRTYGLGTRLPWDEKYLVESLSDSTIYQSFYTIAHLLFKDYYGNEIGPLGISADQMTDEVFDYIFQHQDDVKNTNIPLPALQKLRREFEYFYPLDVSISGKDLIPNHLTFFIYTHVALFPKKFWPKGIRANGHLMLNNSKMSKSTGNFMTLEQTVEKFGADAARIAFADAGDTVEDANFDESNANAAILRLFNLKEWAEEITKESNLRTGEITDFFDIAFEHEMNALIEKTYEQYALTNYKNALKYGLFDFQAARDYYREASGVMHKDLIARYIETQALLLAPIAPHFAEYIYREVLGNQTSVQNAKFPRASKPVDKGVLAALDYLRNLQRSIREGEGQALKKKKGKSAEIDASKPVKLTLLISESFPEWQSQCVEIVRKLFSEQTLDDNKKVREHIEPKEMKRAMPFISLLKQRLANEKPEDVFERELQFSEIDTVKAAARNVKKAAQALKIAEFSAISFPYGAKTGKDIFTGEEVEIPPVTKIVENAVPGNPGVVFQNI

SpLeuRS C399S = target: T2, SpLeuRS C399S (Streptococcus pneumoniae serotype 4, UniProt Q97SS0, W399S); experiment: Aminoacylation and deacylation by SpLeuRS C399S mutant; conditions: 50 μM ZCL039
T2 sequence (Q97SS0 1-833 W399S): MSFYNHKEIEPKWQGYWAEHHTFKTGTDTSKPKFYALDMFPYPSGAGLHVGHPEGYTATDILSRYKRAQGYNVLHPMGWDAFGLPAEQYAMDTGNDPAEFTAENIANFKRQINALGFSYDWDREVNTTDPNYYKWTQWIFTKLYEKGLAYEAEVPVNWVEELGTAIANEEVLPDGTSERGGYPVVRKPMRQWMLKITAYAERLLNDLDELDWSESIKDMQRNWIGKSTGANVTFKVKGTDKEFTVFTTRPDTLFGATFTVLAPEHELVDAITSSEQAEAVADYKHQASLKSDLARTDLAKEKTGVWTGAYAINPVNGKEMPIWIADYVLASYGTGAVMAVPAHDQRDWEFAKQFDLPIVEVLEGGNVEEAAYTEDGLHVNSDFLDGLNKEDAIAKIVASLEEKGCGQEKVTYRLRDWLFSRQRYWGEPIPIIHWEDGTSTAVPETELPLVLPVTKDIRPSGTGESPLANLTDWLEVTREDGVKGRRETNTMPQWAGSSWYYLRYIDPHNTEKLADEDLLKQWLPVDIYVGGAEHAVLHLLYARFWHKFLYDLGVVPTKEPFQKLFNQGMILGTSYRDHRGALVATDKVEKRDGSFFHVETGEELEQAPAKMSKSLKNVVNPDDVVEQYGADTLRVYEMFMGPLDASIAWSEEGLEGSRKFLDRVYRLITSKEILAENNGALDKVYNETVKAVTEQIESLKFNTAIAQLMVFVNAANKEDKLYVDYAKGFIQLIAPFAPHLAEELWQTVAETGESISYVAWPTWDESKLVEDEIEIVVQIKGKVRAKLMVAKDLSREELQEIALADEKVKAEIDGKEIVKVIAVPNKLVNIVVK

Human cytosolic LeuRS, sequence (Q9P2J5 whole entry): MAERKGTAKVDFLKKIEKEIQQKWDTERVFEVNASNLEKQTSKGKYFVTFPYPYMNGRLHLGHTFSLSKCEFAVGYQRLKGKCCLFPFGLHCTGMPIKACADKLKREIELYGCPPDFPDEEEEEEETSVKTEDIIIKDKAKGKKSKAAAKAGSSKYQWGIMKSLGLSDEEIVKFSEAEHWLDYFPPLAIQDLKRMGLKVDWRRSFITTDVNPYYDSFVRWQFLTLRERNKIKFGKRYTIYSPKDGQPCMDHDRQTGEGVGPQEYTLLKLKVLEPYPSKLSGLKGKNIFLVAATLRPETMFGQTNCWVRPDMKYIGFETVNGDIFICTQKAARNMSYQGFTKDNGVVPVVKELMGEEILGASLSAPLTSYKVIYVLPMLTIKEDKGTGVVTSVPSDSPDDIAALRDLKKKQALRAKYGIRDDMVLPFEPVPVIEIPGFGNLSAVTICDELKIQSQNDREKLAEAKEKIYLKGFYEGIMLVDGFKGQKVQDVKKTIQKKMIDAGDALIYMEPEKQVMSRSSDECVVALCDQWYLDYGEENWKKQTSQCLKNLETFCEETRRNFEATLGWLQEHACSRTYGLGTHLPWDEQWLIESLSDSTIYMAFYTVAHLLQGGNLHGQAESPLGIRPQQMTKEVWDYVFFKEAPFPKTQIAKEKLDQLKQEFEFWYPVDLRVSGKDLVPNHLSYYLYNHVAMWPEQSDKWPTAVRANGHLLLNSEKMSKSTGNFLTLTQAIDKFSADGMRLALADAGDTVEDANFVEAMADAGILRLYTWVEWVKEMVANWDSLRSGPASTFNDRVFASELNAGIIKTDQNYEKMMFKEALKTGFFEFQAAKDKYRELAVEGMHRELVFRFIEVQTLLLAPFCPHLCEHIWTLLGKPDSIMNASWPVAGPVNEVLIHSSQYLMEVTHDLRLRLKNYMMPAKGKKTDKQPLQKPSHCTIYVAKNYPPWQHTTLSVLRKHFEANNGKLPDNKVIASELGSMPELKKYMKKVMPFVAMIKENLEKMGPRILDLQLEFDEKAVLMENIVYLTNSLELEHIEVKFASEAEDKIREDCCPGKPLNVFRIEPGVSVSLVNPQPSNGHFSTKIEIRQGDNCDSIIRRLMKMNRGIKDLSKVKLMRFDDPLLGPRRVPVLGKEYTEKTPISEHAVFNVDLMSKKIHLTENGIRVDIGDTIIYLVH
E. coli LeuRS (EcLeuRS), sequence (P07813 whole entry): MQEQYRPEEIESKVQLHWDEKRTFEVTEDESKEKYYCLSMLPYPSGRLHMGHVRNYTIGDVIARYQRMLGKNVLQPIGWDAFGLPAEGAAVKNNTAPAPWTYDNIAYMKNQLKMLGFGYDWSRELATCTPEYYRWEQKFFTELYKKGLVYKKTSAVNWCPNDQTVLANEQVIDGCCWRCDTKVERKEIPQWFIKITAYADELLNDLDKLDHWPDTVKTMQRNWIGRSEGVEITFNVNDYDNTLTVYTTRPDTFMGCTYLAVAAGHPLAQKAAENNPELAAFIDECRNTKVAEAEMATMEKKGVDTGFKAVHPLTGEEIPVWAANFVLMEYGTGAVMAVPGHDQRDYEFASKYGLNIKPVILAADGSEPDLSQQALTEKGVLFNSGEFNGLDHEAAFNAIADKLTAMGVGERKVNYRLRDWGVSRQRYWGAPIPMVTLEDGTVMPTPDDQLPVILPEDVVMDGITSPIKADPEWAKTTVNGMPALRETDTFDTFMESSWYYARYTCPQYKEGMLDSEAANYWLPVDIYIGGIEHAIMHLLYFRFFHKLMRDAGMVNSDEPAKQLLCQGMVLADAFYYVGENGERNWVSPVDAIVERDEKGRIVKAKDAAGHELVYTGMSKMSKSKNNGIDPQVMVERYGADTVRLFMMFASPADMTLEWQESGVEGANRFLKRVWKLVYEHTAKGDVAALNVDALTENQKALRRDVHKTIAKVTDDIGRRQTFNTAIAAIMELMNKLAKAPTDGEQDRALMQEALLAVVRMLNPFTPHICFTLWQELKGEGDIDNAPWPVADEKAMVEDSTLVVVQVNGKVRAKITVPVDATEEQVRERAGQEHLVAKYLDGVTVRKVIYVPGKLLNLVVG

Compound: OB1OCc2ccc(C(O)c3ccccc3)cc21 (stereo not shown) [ZCL039, [6-(1-phenyl-1-hydroxylmethyl)]-1,3-dihydro-1-hydroxy-2,1-benzoxaborole]
- IC50 (E. coli LeuRS (EcLeuRS)): 8.25 ± 1.2 µM
- IC50 towards SpLeuRS relative to EcLeuRS (E. coli LeuRS (EcLeuRS); printed as higher): 5 fold
- IC50 (Human cytosolic LeuRS): > 250 µM
- Fold more sensitivity of SpLeuRS than human cytosolic LeuRS (Human cytosolic LeuRS; aminoacylation): over 150 fold
- Fold less sensitive than SpLeuRS (Human cytosolic LeuRS; human cytosolic and mitochondrial LeuRSs vs SpLeuRS): approximately 150 fold
- Activity against yeast cytosolic LeuRS aminoacylation (yeast cytosolic LeuRS): little effect
- Sensitivity of C399S mutant to ZCL039 (SpLeuRS C399S): comparable to the wild-type SpLeuRS
